Results on three compounds are retold here after ChEMBL document CHEMBL3091449, “Synthesis and antimicrobial profile of N-substituted imidazolium oximes and their monoquaternary salts against multidrug resistant bacteria” (2013).

Molecules are shown by their SMILES. In brackets after ≈: the same amount, converted by molar mass.

Format in all cases: functional
The test system of assay [1] is Aeromonas caviae. Description: Antibacterial activity against TEM-1/CTX-M-15 expressing Aeromonas caviae isolate 260 after 18 to 24 hrs by two-fold broth microdilution assay. Summed up:
(§1)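 CLSI two-fold broth microdilution was used. Compounds were dissolved in DMSO, brought to 10 mg/mL in medium, then serially diluted in Mueller Hinton broth over 400–0.09 µg/mL. Overnight MHB cultures were diluted to 10^6 CFU/mL, and 10 µL was added per well. Plates were incubated 18–24 h at 37 °C, then 0.2 mg/mL INT was added for 30 min at 37 °C. MIC was the lowest concentration with no visible growth or pink colour, triplicate.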
Background: In broth dilution the organism is exposed to a series of concentrations in liquid medium.

The next assay relates to Kluyvera intermedia. Description: Antibacterial activity against TEM-1/SHV-12/[…] expressing Enterobacter intermedius isolate 243 after 18 to 24 hrs by two-fold broth microdilution assay. In a few lines: as §1
Assay [2] concerns Aeromonas caviae. Description: Antibacterial activity against […] expressing Aeromonas caviae isolate 258 after 18 to 24 hrs by two-fold broth microdilution assay. In a few lines: as §1
Assay [3] concerns Enterobacter cloacae. Description: Antibacterial activity against TEM-1/CTX-M-15 expressing Enterobacter cloacae isolate 62 after 18 to 24 hrs by two-fold broth microdilution assay.
Assay [4] has as its system Escherichia coli. Kind of assay: Antibacterial activity against […] expressing Escherichia coli isolate 235 after 18 to 24 hrs by two-fold broth microdilution assay. Summed up: (§2)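 CLSI two-fold broth microdilution. Compounds dissolved in DMSO, 10 mg/mL stock, serially diluted to 400–0.09 µg/mL in Mueller Hinton broth. Wells inoculated with 10^6 CFU/mL bacteria and incubated 18–24 h at 37 °C. 0.2 mg/mL INT added for 30 min. MIC taken as the lowest concentration with no visible growth or pink colour. Triplicate.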

In assay [5] the test system is Enterobacter cloacae. Kind of assay: Antibacterial activity against TEM-1/SHV-12 expressing Enterobacter cloacae isolate 306 after 18 to 24 hrs by two-fold broth microdilution assay.
A further assay concerns Pseudomonas aeruginosa. Kind of assay: Antibacterial activity against GIM-1 expressing Pseudomonas aeruginosa isolate 197 after 18 to 24 hrs by two-fold broth microdilution assay. Summed up:
as §1

The next assay deals with Acinetobacter baumannii. Description: Antibacterial activity against SIM-1 expressing Acinetobacter baumannii isolate 170 after 18 to 24 hrs by two-fold broth microdilution assay. In a few lines: as §2
Assay [6] relates to Enterobacter cloacae. Description: Antibacterial activity against CTX-15 expressing Enterobacter cloacae isolate 51 after 18 to 24 hrs by two-fold broth microdilution assay.
The test system of the next assay is Aeromonas hydrophila. Kind of assay: Antibacterial activity against TEM-1/SHV-12 expressing Aeromonas hydrophila isolate 268 after 18 to 24 hrs by two-fold broth microdilution assay. Summed up: as §1
For a further assay, the system named is Klebsiella pneumoniae. Description: Antibacterial activity against TEM-1/SHV-12 expressing Klebsiella pneumoniae isolate 303 after 18 to 24 hrs by two-fold broth microdilution assay. Summed up:
as §1

Assay [7] deals with Escherichia coli. Description: Antibacterial activity against TEM-1/SHV-12 expressing Escherichia coli isolate 237 after 18 to 24 hrs by two-fold broth microdilution assay. Summed up:
as §2

Assay [8] concerns Stenotrophomonas maltophilia. Description: Antibacterial activity against […] expressing Stenotrophomonas maltophilia isolate 125 after 18 to 24 hrs by two-fold broth microdilution assay. In a few lines: as §1
Assay [9] concerns Escherichia coli. Description: Antibacterial activity against […] expressing Escherichia coli isolate 4024 after 18 to 24 hrs by two-fold broth microdilution assay. In a few lines: as §2

Broadly, the MIC is the lowest concentration found to suppress growth. Read a high MIC as a less susceptible organism. For the compound `NC[C@H]1O[C@H](O[C@H]2[C@H](O)[C@@H](O[C@H]3O[C@H](CO)[C@@H](O)[C@H](N)[C@H]3O)[C@H](N)C[C@@H]2N)[C@H](N)C[C@@H]1O` [TOBRAMYCIN], the MIC is 32 µg/mL (≈ 68.4 µM) in the assay with Aeromonas caviae [1]; more than 32 µg/mL in the assay with Kluyvera intermedia; 32 µg/mL (≈ 68.4 µM) against Aeromonas caviae [2]; 32 µg/mL (≈ 68.4 µM) against Enterobacter cloacae [3]; 16 µg/mL (≈ 34.2 µM) against Escherichia coli [4]; 16 µg/mL (≈ 34.2 µM) with Enterobacter cloacae [5]. Further, the MIC was 16 µg/mL (≈ 34.2 µM) in the assay on Pseudomonas aeruginosa; 16 µg/mL (≈ 34.2 µM) against Acinetobacter baumannii; more than 32 µg/mL in the assay on Enterobacter cloacae [6]; 16 µg/mL (≈ 34.2 µM) in the assay with Aeromonas hydrophila; 2 µg/mL (≈ 4.28 µM) in the assay with Klebsiella pneumoniae; 64 µg/mL (≈ 137 µM) against Escherichia coli [7]. Further, the MIC in assay [8] is 8 µg/mL (≈ 17.1 µM); in the assay on Escherichia coli [9], 32 µg/mL (≈ 68.4 µM).
With `C[C@@H](O)[C@H]1C(=O)N2C(C(=O)O)=C(S[C@@H]3CN[C@H](C(=O)N(C)C)C3)[C@H](C)[C@H]12` [MEROPENEM], the minimal inhibitory concentration (MIC) turned out to be 1 µg/mL (≈ 2.61 µM) with Aeromonas caviae [1]; 0.12 µg/mL (≈ 0.313 µM) in the assay on Kluyvera intermedia; 0.125 µg/mL (≈ 0.326 µM) against Aeromonas caviae [2]; 0.5 µg/mL (≈ 1.3 µM) against Enterobacter cloacae [3]; 0.12 µg/mL (≈ 0.313 µM) against Escherichia coli [4]; 0.25 µg/mL (≈ 0.652 µM) against Enterobacter cloacae [5]. The minimum inhibitory concentration (MIC) is more than 8 µg/mL in the assay on Pseudomonas aeruginosa; 16 µg/mL (≈ 41.7 µM) in the assay on Acinetobacter baumannii; 0.25 µg/mL (≈ 0.652 µM) in the assay on Enterobacter cloacae [6]; 0.06 µg/mL (≈ 0.156 µM) against Aeromonas hydrophila; 0.12 µg/mL (≈ 0.313 µM) in the assay with Klebsiella pneumoniae; 1 µg/mL (≈ 2.61 µM) with Escherichia coli [7]. Moreover, the minimal inhibitory concentration (MIC) in assay [8] is 128 µg/mL (≈ 334 µM); with Escherichia coli [9] it was 0.12 µg/mL (≈ 0.313 µM).
`CC(C)(O/N=C(\C(=O)N[C@@H]1C(=O)N2C(C(=O)[O-])=C(C[n+]3ccccc3)CS[C@H]12)c1csc(N)n1)C(=O)O` [CEFTAZIDIME]: the MIC against Aeromonas caviae [1] was 128 µg/mL (≈ 234 µM); in the assay with Kluyvera intermedia it was 8 µg/mL (≈ 14.6 µM); against Aeromonas caviae [2], 4 µg/mL (≈ 7.32 µM); against Enterobacter cloacae [3] it was more than 256 µg/mL; against Escherichia coli [4], 64 µg/mL (≈ 117 µM); against Enterobacter cloacae [5], more than 256 µg/mL. In addition, the minimum inhibitory concentration (MIC) with Pseudomonas aeruginosa is 256 µg/mL (≈ 468 µM); against Acinetobacter baumannii it was more than 256 µg/mL; in the assay on Enterobacter cloacae [6] it was 16 µg/mL (≈ 29.3 µM); against Aeromonas hydrophila, 64 µg/mL (≈ 117 µM); in the assay on Klebsiella pneumoniae, 128 µg/mL (≈ 234 µM); in the assay with Escherichia coli [7], 8 µg/mL (≈ 14.6 µM). The MIC was 128 µg/mL (≈ 234 µM) in assay [8] and 16 µg/mL (≈ 29.3 µM) with Escherichia coli [9].
